Experimental data from ChEMBL document CHEMBL1144666, “Indoleamine 2,3-dioxygenase is the anticancer target for a novel series of potent naphthoquinone-based inhibitors” (J Med Chem, 2008).
Active and inactive are the calls of the source. The calls are words filed in the database; no cut-off is given here.

System: Mus musculus
Experiment: Antitumor activity in parous MMTV-Neu transgenic FVB mouse assessed as tumor volume at 25 mg/kg, ip qd for 5 days
Assay type: functional, organism-based
Design: dose 25 mg/kg
Settings: not given
In short: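 Autochthonous mammary tumors in parous FVB MMTV-Neu mice expressing wild-type rat HER2/Neu. Agent given at 25 mg/kg for 5 consecutive days in the first week; paclitaxel cohorts received 13.3 mg/kg i.v. qd 3×/week over the 2-week treatment period. Read-out is fold change in volume of individual tumors, with mean ± SEM per group.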

Row | SMILES | Activity
1 | CC1=CC(=O)c2ccccc2C1=O [MENADIONE] | Active

System: not listed separately
Experiment: Cytotoxicity against human TREx cells expressing doxycyclin-inducible IDO assessed as cell viability by SRB assay
Assay type: functional
Settings: read-out: LD50 (the source's name)
In short: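 T-REx cells with inducible human IDO cDNA, seeded at 20000/well in DMEM + 10% FBS, induced 72 h with 20 ng/mL doxycycline, rinsed, then exposed to serial compound dilutions in phenol red-free DMEM + 10% FBS for 18 h, in triplicate.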

Row | SMILES | CC50 [µM]
2 | CC1=CC(=O)c2ccccc2C1=O [MENADIONE] | 126

Target: T1, Indoleamine 2,3-dioxygenase 1 (Homo sapiens, UniProt P14902)
Experiment: Inhibition of purified human recombinant IDO
Settings: not given

Row | SMILES | IC50 [µM] | Activity | Ki [µM]
3 | CC1(C)CCC2=C(O1)C(=O)c1ccccc1C2=O [ALPHA-LAPACHONE] | 4.34 |  | 
4 | CCCCN[C@H]1C2=C(OC(C)(C)[C@H]1O)C(=O)c1ccccc1C2=O | 0.13 |  | 
5 | CC1(C)C=CC2=C(O1)C(=O)c1c(O)cccc1C2=O | 0.121 |  | 
6 | COC1C2=C(OC(C)(C)C1O)C(=O)c1ccccc1C2=O (trans isomer) | 3.96 |  | 
7 | O=C1C=CC(=O)c2c(O)cccc21 [JUGLONE] | 1 |  | 
8 | COC(=O)C1(C)C=CC2=C(O1)C(=O)c1ccccc1C2=O (stereo not given) | 0.247 |  | 
9 | CC1(C)OC2=C(C(=O)c3ccccc3C2=O)C(O)C1O (stereo not given) | 1.5 |  | 
10 | Cc1c(SC[C@H](NC(=O)CC[C@H](N)C(=O)O)C(=O)NCC(=O)O)c(O)c2ccccc2c1O | 0.34 |  | 
11 | CC1=CC(=O)c2ccccc2C1=O [MENADIONE] | 1 |  | 
12 | C=CCNC1C2=C(OC(C)(C)C1O)C(=O)c1ccccc1C2=O (trans isomer) | 0.186 |  | 
13 | CC1(C)C=CC2=C(O1)C(=O)c1ccc(O)cc1C2=O | 5.52 |  | 
14 | O=C1C=Cc2ccccc2C1=O [1,2-NAPHTHOQUINONE] | 7.1 |  | 
15 | O=C1C=CC(=O)C=C1 |  | inactive | 
16 | COc1ccc2c(c1)C(=O)C1=C(C=CC(C)(C)O1)C2=O | 0.933 |  | 
17 | CC1(C)OC2=C(C(=O)c3ccccc3C2=O)C(N2CCOCC2)C1O (trans isomer) | 0.361 |  | 
18 | CC1(C)C=CC2=C(O1)C(=O)c1cc(O)ccc1C2=O | 2.05 |  | 
19 | CC1=C(C/C=C(\C)CCC[C@H](C)CCC[C@H](C)CCCC(C)C)C(=O)c2ccccc2C1=O |  | inactive | 
20 | CCCCNC1C2=C(OC(C)(C)C1O)C(=O)c1ccccc1C2=O (trans isomer) | 0.082 |  | 
21 | CC1=C(SC[C@H](NC(=O)CC[C@H](N)C(=O)O)C(=O)NCC(=O)O)C(=O)c2ccccc2C1=O | 0.88 |  | 

Row | SMILES | IC50 [µM] | Activity | Ki [µM]
22 | CC1(C)OC2=C(C(=O)c3ccccc3C2=O)C(OCc2ccccc2)C1O (stereo not given) | 1.09 |  | 
23 | CC1(C)C=CC2=C(O1)C(=O)c1cccc(O)c1C2=O | 0.19 |  | 
24 | O=C1C=CC(=O)C(c2ccccc2)=C1 |  | inactive | 
25 | CC1(C)OC2=C(C(=O)c3ccccc3C2=O)C(SCc2ccccc2)C1O (trans isomer) | 2.12 |  | 
26 | COc1cccc2c1C(=O)C1=C(OC(C)(C)C=C1)C2=O | 2.13 |  | 
27 | O=C1C=C(O)C(=O)c2ccccc21 [LAWSONE] | 675 |  | 
28 | O=c1ccoc2ccccc12 |  | inactive | 
29 | CC1(C)OC2=C(C(=O)c3ccccc3C2=O)C(O)C1Br (stereo not given) | 0.512 |  | 
30 | CC1(C)OC2=C(C(=O)c3ccccc3C2=O)[C@@H]2O[C@@H]21 | 4.95 |  | 
31 | CC1(C)OC2=C(C(=O)c3ccccc3C2=O)C(N2CCOCC2)C1O (cis isomer) | 1.1 |  | 
32 | COc1cccc2c1C(=O)C1=C(C=CC(C)(C)O1)C2=O | 2.92 |  | 
33 | COc1ccc2c(c1)C(=O)C1=C(OC(C)(C)C=C1)C2=O | 3.02 |  | 
34 | CC1(C)C=CC2=C(O1)C(=O)c1ccccc1C2=O [DEHYDRO-ALPHA-LAPACHONE] | 0.214 |  | 
35 | CC1(C)OC2=C(C(=O)c3ccccc3C2=O)C(SCc2ccccc2)C1O (cis isomer) | 3.45 |  | 
36 | O=C1C(Cl)=C(Cl)C(=O)c2ccccc21 [Dichlon] | 0.28 |  | 
37 | CC1=CC(=O)C=CC1=O |  | inactive | 
38 | COC1=CC(=O)c2ccccc2C1=O [2-Methoxy-1,4-naphthoquinone] | 0.72 |  | 
39 | COC1C2=C(OC(C)(C)C1O)C(=O)c1ccccc1C2=O (cis isomer) | 0.976 |  | 
40 | CCc1c(C)cc2c(c1O)C(=O)C1=C(C2=O)C(C)(C)C(=O)C(C)(C(=O)OC)O1 (stereo not given) |  |  | 0.12

System: B16-F10
Experiment: Antitumor activity in mouse B16-F10 cells isografted C57BL/6 mouse at 25 mg/kg, ip qd for 5 days
Assay type: functional, organism-based
Design: dose 25 mg/kg
Settings: not given
In short: (§1)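 Mice given 1 × 10^5 B16-F10 melanoma cells s.c.; i.p. dosing at 25 mg/kg qd 5 days a week begins 7 days later and runs until the experiment ends. Tumors are measured by caliper twice weekly until control tumors reach ~5000 mm3. Data are mean tumor size ± SEM. Treated and untreated groups are compared at study end by two-tailed Mann–Whitney test.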

Row | SMILES | Activity
41 | CC1=CC(=O)c2ccccc2C1=O [MENADIONE] | Active

System: B16-F10
Experiment: Antitumor activity in mouse B16-F10 cells isografted athymic NCr-nu/nu mouse at 25 mg/kg, ip qd for 5 days
Assay type: functional, organism-based
Design: dose 25 mg/kg
Settings: not given
In short: as §1

Row | SMILES | Activity
42 | CC1=CC(=O)c2ccccc2C1=O [MENADIONE] | inactive

Target: T1, Indoleamine 2,3-dioxygenase 1
Experiment: Inhibition of purified human recombinant IDO expressed in TREx cells
Settings: not given
In short: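 T-REx cells carrying doxycycline-inducible human IDO cDNA are seeded at 20000/well and induced 72 h with doxycycline. They are rinsed, then exposed in triplicate to serial dilutions in phenol red-free DMEM + 10% FBS for 18 h and TCA-fixed. Supernatant kynurenine is read with p-DMAB at 490 nm, corrected for SRB viability. IC50 is taken from a sigmoidal curve.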
Target sequence in this assay (P14902 whole entry): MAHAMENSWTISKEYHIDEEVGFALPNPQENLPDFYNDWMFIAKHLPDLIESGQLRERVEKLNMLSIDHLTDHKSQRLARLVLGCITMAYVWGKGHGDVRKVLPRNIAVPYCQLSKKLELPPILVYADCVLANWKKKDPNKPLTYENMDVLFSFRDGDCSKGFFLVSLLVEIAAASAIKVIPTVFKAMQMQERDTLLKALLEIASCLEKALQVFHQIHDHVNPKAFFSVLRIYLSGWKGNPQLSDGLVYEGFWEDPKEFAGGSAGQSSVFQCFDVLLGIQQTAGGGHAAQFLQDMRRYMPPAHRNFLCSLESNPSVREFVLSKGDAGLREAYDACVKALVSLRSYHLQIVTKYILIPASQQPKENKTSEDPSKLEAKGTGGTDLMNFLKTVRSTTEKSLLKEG

Row | SMILES | IC50 [µM]
43 | CC1(C)C=CC2=C(O1)C(=O)c1c(O)cccc1C2=O | 69
44 | CCCCNC1C2=C(OC(C)(C)C1O)C(=O)c1ccccc1C2=O (trans isomer) | 87

System: B16-F10
Experiment: Antitumor activity in mouse B16-F10 cells isografted IDO knockout C57BL/6 mouse at 25 mg/kg, ip qd for 5 days
Assay type: functional, organism-based
Design: dose 25 mg/kg
Settings: not given
In short: as §1

Row | SMILES | Activity
45 | CC1=CC(=O)c2ccccc2C1=O [MENADIONE] | inactive
